Assay results from different studies.
Each line is one published result; the experiments were not run side by side.
Target: Tyrosine-protein kinase SYK (SYK, Homo sapiens, UniProt P43405)

C[C@H](c1ccnc(Nc2nc3ccc(-c4cc(N(C)C)ncn4)cc3[nH]2)c1)N1CCN(C(=O)CC(F)(F)F)CC1
remaining binding (binding, competition with immobilised ligand; 0.1 µM): 31%

COc1cc(Cl)c(C(=O)N[C@@H](CN[C@H]2CC[C@@H](N)CC2)Cc2ccc(C#N)cc2)cc1-c1ccc(CN[C@H](C)c2ccc(C)cc2)o1
remaining activity (enzyme activity, inhibitor; 1 µM): 97%

CC(C)(C)C(=O)c1sc(NC2CCCCC2)nc1N
remaining activity (enzyme activity, inhibitor; 10 µM): 111%

COc1cc(Nc2cnc(C#N)c(O[C@H](C)CN(C)C)n2)ncc1-c1cnn(C)c1
remaining activity (enzyme activity, inhibitor, radiometric; 1 µM): 93%

Cc1cc(NC(=O)c2cccc3cc(-c4cccc5[nH]nc(N)c45)ccc23)ccc1F
activity vs control (enzyme activity, inhibitor; 0.1 µM): 109%

CS(=O)(=O)N1CCCC(NC(=O)[C@H](CCC2CCCCC2)NC(=O)c2ccc(CNc3ncnc4c3nnn4-c3ccccc3)cc2)C1 (stereo partly shown)
remaining binding (cell-free assay, competition with immobilised ligand; 0.1 µM): 88%

CCCS(=O)(=O)Nc1ccc(F)c(C(=O)c2c[nH]c3ncc(-c4ccc(Cl)cc4)cc23)c1F
inhibition (enzyme activity, inhibitor; 1 µM): < 10%

Oc1cccc(-c2nc(N3CCOCC3)c3oc4ncccc4c3n2)c1
remaining activity (enzyme activity, inhibitor; 10 µM): 69%

Cc1ccc(NC(=O)c2ccc(C)c(C(F)(F)F)c2)cc1C#Cc1nn(C2CCC(O)CC2)c2ncnc(N)c12 (stereo not shown)
remaining signal (cell-free assay; 10 µM): 95%

Oc1cccc(-c2nc(N3CCOCC3)c3oc4ncccc4c3n2)c1
remaining signal (cell-free assay; 0.5 µM): 94.2%

CN(c1ccnc(CNc2nc(Nc3ccc4c(c3)CC(=O)N4)ncc2C(F)(F)F)n1)S(C)(=O)=O
remaining binding (cell-free assay, competition with immobilised ligand; 1 µM): 5.7%

Cn1c(=O)n(-c2ccc(C(C)(C)C#N)cc2)c2c3cc(-c4cnc5ccccc5c4)ccc3ncc21
remaining activity (enzyme activity, inhibitor; 10 µM): 72%

COc1cc2c(Nc3ccc(Br)cc3F)ncnc2cc1OCC1CCN(C)CC1
remaining signal (cell-free assay; 0.5 µM): 101%

Cc1c(C(=O)O)cc(-c2ccc(C3CCNCC3)cc2)c2ccc(-c3ccc(C(F)(F)F)cc3)cc12
remaining binding (cell-free assay, competition with immobilised ligand; 1 µM): 100%

Cc1sc(C(=O)NC2COC2)cc1-n1cc(NC(=O)Nc2c(F)cccc2Cl)cn1
remaining activity (enzyme activity, inhibitor; 10 µM): 88.5%

Cc1ccc(C(=O)NCc2ccsc2)cc1C#Cc1cn(C(C)C)c2ncnc(N)c12
activity vs control (enzyme activity, inhibitor; 1 µM): 91%

O=C1NC(=O)c2cc(Nc3ccc(F)cc3)c(Nc3ccc(F)cc3)cc21
remaining signal (cell-free assay; 0.5 µM): 98.8%

Cc1c(NC(=O)c2cc(C(N)=O)nc3cc(F)ccc23)c(C(F)(F)F)nn1Cc1ccc(C#N)cc1
remaining binding (cell-free assay, competition with immobilised ligand; 1 µM): 95%

CNC(=O)c1cc(Oc2ccc(NC(=O)Nc3ccc(Cl)c(C(F)(F)F)c3)cc2)ccn1
inhibition (enzyme activity, inhibitor; 10 µM): -6%

Nc1nc(Nc2ccccc2)sc1C(=O)c1c(F)cccc1F
remaining activity (enzyme activity, inhibitor; 10 µM): 37%

O=C(O)[C@H]1[C@H](Cn2nnc3ccccc3c2=O)CC[C@@H]1C(=O)c1ccc(OCCC2CCOCC2)cc1
remaining binding (cell-free assay, competition with immobilised ligand; 1 µM): 76%

CN(C)C1CCN(CC#Cc2nn(C3CCCC3)c3nc(NCc4ccccc4)ncc23)C1 (stereo not shown)
inhibition (enzyme activity, inhibitor, FRET; 10 µM): -1%

CC(C)CC(=O)N1CCc2nc(-c3ccc(Br)cc3)nc(N(C)Cc3ccccc3)c2C1
remaining binding (cell-free assay, competition with immobilised ligand; 0.1 µM): 100%

CC(C)(C)c1nc2c(s1)c1nc(N)ncc1c1ccc(NS(=O)(=O)c3c(F)cccc3F)c(F)c12
remaining activity (enzyme activity, inhibitor, radiometric; 1 µM): 95%

COc1cc2ncnc(Nc3ccc(Oc4ccccc4)c(C)c3C)c2cc1OC
inhibition (enzyme activity, inhibitor; 1 µM): 4%

Cc1ccc(Nc2nccc(N(C)c3ccc4c(C)n(C)nc4c3)n2)cc1S(N)(=O)=O
inhibition (enzyme activity, inhibitor; 10 µM): 88%

Nc1ncnc2occ(-c3ccc(NC(=O)Nc4cc(C(F)(F)F)ccc4F)cc3)c12
remaining signal (cell-free assay, inhibitor; 20 µM): 2.4%

FC(F)(F)Oc1cccc(-c2cnc3ccc(-c4ccncc4)nn23)c1
activity vs control (enzyme activity, inhibitor, radiometric; 5 µM): 72%

Cc1nc(Cc2cccc(C(F)(F)F)c2)sc1-c1ccc(C(N)=O)nc1
remaining binding (cell-free assay, competition with immobilised ligand; 1 µM): 100%

CNc1cccc2cc(C(=O)Nc3ccc(C(=O)O)cc3)c(=O)[nH]c12
inhibition (enzyme activity, inhibitor; 10 µM): 4%

CS(=O)(=O)Nc1cccc(-c2csc(NC(=O)CSc3nc4nccnc4c(=O)n3CCc3ccccc3)n2)c1
inhibition (enzyme activity, inhibitor; 10 µM): -1%
